The text below walks through data of ChEMBL document CHEMBL3272083, “Antiinflammatory and analgesic diastereoisomeric derivatives of indan-5-acetic acid” (J Med Chem, 1978).

Data set [1] deals with Rattus norvegicus. Nature of the data set: (§1) Gastrointestinal toxicity in po dosed rat assessed as ulcerogenic activity after 6 hrs administered in 1% w/v arabic gum. Particulars: in vivo, 6 h. The class given is organism-based. In a few lines: (§2)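 Fasted rats dosed orally, compound suspended in 1% w/v arabic gum. Stomachs examined 6 h after dosing; gastric ulcer intensity graded on a 0–3 scale. The 50% ulcerogenic dose (UD50) was read graphically.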

Data set [2] has as its system Rattus norvegicus. The data set is described as follows: Antiinflammatory activity in po dosed rat assessed as inhibition of carrageenan-induced edema administered in 1% w/v arabic gum. Type of data set: functional. The procedure, abridged:
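Given orally in 1% w/v arabic gum vehicle. Read-out was carrageenan-induced edema. ED50 and 95% confidence limits were derived by Bliss's method.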
For orientation: Carrageenan injected into the paw causes an acute inflammation.

Data set [3] has as its system Rattus norvegicus. Nature of the data set: Analgesic activity in po dosed rat assessed as inhibition of phenylbenzoquinone-induced writhing administered in 1% w/v arabic gum. Type of data set: functional. In a few lines:
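Oral dosing in 1% w/v arabic gum vehicle. Read-out was antagonism of writhing produced by phenylbenzoquinone. ED50 with 95% confidence limits was calculated by Bliss's method.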
Background: In writhing tests, fewer writhes than in controls are read as antinociception.

A short description of data set [4]: as §1. Type of data set: organism-based. Particulars: in vivo, read-out: UD50. The procedure, abridged: as §2
Where [5] appears, read: Rattus norvegicus, po, read-out: ED50.

By ED50 is commonly meant the dose that gives a 50% effect, or the effect in half of the subjects. For `CC(C(=O)O)c1ccc2c(c1)CC(C(C)C)C2` (single isomer, unassigned; (+)) [ISOPROFEN], the UD50 in the data set with Rattus norvegicus [1] came to 46 mg/kg. Moreover, the ED50 came out at 24 mg/kg in the data set with Rattus norvegicus [2] and 10 mg/kg in the data set on Rattus norvegicus [3].

On to `CC(C)C1Cc2ccc(CC(=O)O)cc2C1` (racemic), for which, in data set [4], the TD50 at 6 h worked out at 335 mg/kg. Moreover, the ED50 was found to be 155 mg/kg in the data set on Rattus norvegicus [2] (setting [5]) and 57 mg/kg in the data set on Rattus norvegicus [3] (setting [5]).

Take `CC(C(=O)O)c1ccc2c(c1)CC(C(C)C)C2` (single isomer, unassigned; (-)) [ISOPROFEN]: in the data set with Rattus norvegicus [1], the UD50 came out at 87 mg/kg. The ED50 came out at 32 mg/kg in the data set with Rattus norvegicus [2] and 17 mg/kg in the data set with Rattus norvegicus [3].

As for `CCC1Cc2ccc(CC(=O)O)cc2C1` (racemic), the TD50 at 6 h in data set [4] was determined as 125 mg/kg. Moreover, the ED50 is > 256 mg/kg in the data set with Rattus norvegicus [2] (setting [5]) and 104 mg/kg in the data set with Rattus norvegicus [3] (setting [5]).

With `CC(C(=O)O)c1ccc2c(c1)CC(C(C)C)C2` (racemic) [ISOPROFEN], the TD50 at 6 h in data set [4] was determined as 62 mg/kg. The ED50 in the data set with Rattus norvegicus [2] (setting [5]) is 29 mg/kg; in the data set with Rattus norvegicus [3] (setting [5]), 9 mg/kg.

Take `CC1Cc2ccc(C(C)C(=O)[O-])cc2C1.[Na+]` (racemic): the ED50 in the data set with Rattus norvegicus [3] (setting [5]) was 24 mg/kg.

On to `CC1Cc2ccc(CC(=O)O)cc2C1` (racemic), for which the median effective dose (ED50) with Rattus norvegicus [3] (setting [5]) was determined as 175 mg/kg.

As to `CC(C)[C@@H]1Cc2ccc([C@H](C)C(=O)O)cc2C1`, in the data set on Rattus norvegicus [3] (setting [5]), the median effective dose (ED50) stood at 9 mg/kg.

Take `CCC1Cc2ccc(C(C)C(=O)O)cc2C1` (racemic): in data set [4], the TD50 at 6 h was 65 mg/kg. The results for the 50% effective dose (ED50) in the data set with Rattus norvegicus [2] (setting [5]) and in the data set with Rattus norvegicus [3] (setting [5]) were 36 mg/kg and 6 mg/kg, respectively.

Turning to `CC(C)Cc1ccc(C(C)C(=O)O)cc1` (centres undefined) [IBUPROFEN], the TD50 at 6 h in data set [4] worked out at 40 mg/kg. For the same compound, the ED50 with Rattus norvegicus [2] (setting [5]) worked out at 44 mg/kg; in the data set on Rattus norvegicus [3] (setting [5]), 17 mg/kg.
